# DENV2 CPE = DENV2-induced cell death inhibition. CPE inhibition, % at 9.99 µM. AID 651640. DENV2-infected cells, cytopathic effect rescue, plate reader. 1.7% of 350,000 active; in the data active = CPE inhibition above about 20%, passing the limit was not always enough; tested in BHK-21 cells;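 also: 0% = median of neutral control wells and 100% = median of positive control wells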
# XiGFP reactiv = activators of X-chromosome reactivation in mouse fibroblasts. XiGFP mouse fibroblasts, % GFP-positive cells imaging, 3 d; cells co-treated with 5-aza-dC sensitizer; scaled so ellipticine positive control = 100%. activation, % at 7.58 µM. 0.055% of 360,000 active;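 active = mean normalized replicate activation at least 10% and every replicate at or above 10%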;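 also: 0% = median of on-plate neutral control wells and 100% = ellipticine 6 µM median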
#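 System: SV40-immortalized XiGFP fibroblast cells, line 68-5-11 / Incubation: 3-day compound exposure, then 15 min fixation at room temperature / Compound: single concentration per compound, delivered by pin transfer / Buffer or medium: DMEM plus 5-aza-dC sensitizer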
# Casp6 inh = caspase-6 (human) enzyme inhibition; P55212; purified caspase-6, Z-VEID-R110 cleavage fluorescence; inhibition, % at 12.5 µM; 0.53% of 350,000 active; AID 686996;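 active = mean inhibition across replicates at least about 35%, with every replicate also reaching that limit, limit read from the data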;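 also: 0% = median of neutral control wells and 100% = no fluorescence left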
# Target sequence (P55212 24-179 limits assumed): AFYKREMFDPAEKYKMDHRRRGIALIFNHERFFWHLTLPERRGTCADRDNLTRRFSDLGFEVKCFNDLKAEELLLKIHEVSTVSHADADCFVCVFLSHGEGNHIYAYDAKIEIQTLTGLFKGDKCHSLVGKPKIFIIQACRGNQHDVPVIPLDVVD
# Target sequence (P55212 194-293 limits assumed): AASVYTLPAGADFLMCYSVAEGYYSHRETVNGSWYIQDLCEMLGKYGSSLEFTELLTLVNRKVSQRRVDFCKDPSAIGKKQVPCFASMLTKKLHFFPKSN
# FN deposition inh = fibronectin deposition inhibition; AID 743247; 0.086% of 350,000 active; inhibition, % at 12.6 µM; AH1F fibroblasts, Alexa488-fibronectin deposition fluorescence, overnight;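 active = mean inhibition across replicates of 30% or more, regardless of how many single replicates reach that level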;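 also: positive control wells lacked labelled fibronectin entirely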
#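 test system = AH1F fibroblasts assembling fluorescent fibronectin matrix | quantity = 10000 AH1F cells per well | buffer or medium = DMEM plus 2% serum, read in PBS | doses = single dose, pinned | incubation = 1 h cell attachment, overnight exposure to compound and label | detection = fluorescence at 485 nm excitation, 525 nm emission | read-out basis = inhibition from reduced deposited-fibronectin fluorescence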
# CaV13 FRET inh = Primary screen for inhibitors of IQ motif and Ca2+-dependent inactivation inhibitor domain binding in CACNA1D, Förster resonance energy transfer in living cells, … | HEK cells, CFP/YFP FRET ICDI-IQ, plate reader, 10 min; percent FRET-ratio fall versus neutral wells | inhibition, % at 12.3 µM | 0.098% of 340,000 active;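 active = mean replicate inhibition of at least 30% and at least 1% of replicates passing that level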;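 also: 0% = median of the neutral control wells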
# * hit, by the source's call; . = no result given; + = active, no number. The list is not random: actives were taken first. Their share in the collection is about 2%.
SMILES,DENV2 CPE,XiGFP reactiv,Casp6 inh,FN deposition inh,CaV13 FRET inh
CC(C)NC(=O)N(C)C[C@H]1Oc2ncc(-c3ccccc3F)cc2C(=O)N([C@H](C)CO)C[C@H]1C,16.6,-0.5,1.2,.,.
CC(C)NC(=O)N(C)C[C@@H]1Oc2ccc(NC(=O)Nc3cccc4ccccc34)cc2C(=O)N([C@@H](C)CO)C[C@@H]1C,6.4,-1.0,0.9,.,.
C[C@@H]1CN([C@H](C)CO)C(=O)c2cc(NS(=O)(=O)c3ccc(Cl)cc3)ccc2O[C@@H]1CN(C)S(=O)(=O)c1ccc(F)cc1,6.6,-0.5,0.2,.,.
COc1cc(OC)c(-c2sc(Nc3ccccc3)n[n+]2-c2ccc(F)cc2)cc1OC,-0.6,0.0,-0.5,-3.7,-3.2
Cc1ccc(Cn2c(C(C)Nc3nc(-c4ccc(Cl)c([N+](=O)[O-])c4)cs3)nc3cc(C(F)(F)F)ccc32)cc1 (stereo not drawn),-16.9,0.0,.,-19.7,-8.4
C[C@H](CO)N1C[C@H](C)[C@@H](CN(C)CC2CC2)OCc2ccccc2-c2c(n(C)c3ccccc23)C1=O,.,-0.1,.,5.7,.
O=C(NC1CCCC1)N1CC2(C1)[C@H](c1ccccc1)[C@@H](CO)N2CC1CCOCC1,38.1*,0.2,1.0,.,.
Cc1ccc(S(=O)(=O)N2CCN(C(=O)c3cccc(-n4cccc4)c3)CC2)cc1,-5.4,0.0,5.7,0.2,-6.0
Cc1noc(C)c1S(=O)(=O)Nc1ccc2c(c1)CC(=O)N([C@H](C)CO)C[C@@H](C)[C@H](CN(C)Cc1ccccc1)O2,21.6*,-0.1,0.4,.,.
O=C(CSc1ccc2c(c1)OCCO2)NCc1ccccc1,-1.0,0.4,38.0*,0.8,-2.2
COc1cc(/C=C2/C(=O)CNC2=O)ccc1O,.,0.1,.,2.0,-4.0
COc1ccc(C2C(C#N)=C(N)Oc3cc(O)ccc32)cc1Cl (stereo not drawn),1.9,-0.1,7.3,5.5,+
COc1ccccc1-c1ccc([C@@H]2[C@H]3CN(C(=O)c4ccncc4)CCCCN3[C@H]2CO)cc1,6.5,0.0,0.4,.,.
CC(C)NC(=O)Nc1ccc2c(c1)CC(=O)N(C)C[C@H](C)[C@H](CN(C)S(C)(=O)=O)O2,.,0.3,.,0.2,.
C[C@H]1CN([C@@H](C)CO)C(=O)c2cccc(NC(=O)Nc3ccccc3)c2O[C@@H]1CN(C)Cc1ccc(C(F)(F)F)cc1,3.0,-0.9,1.0,.,.
O=S(=O)(c1ccccc1)N1CC[C@H]2[C@H](CO)Nc3ccc(-c4ccccc4F)cc3[C@H]21,.,0.1,.,18.1,.
Cc1noc(C)c1NC(=O)N(C)C[C@@H]1Oc2ccc(NC(=O)NC3CCCCC3)cc2CC(=O)N([C@@H](C)CO)C[C@H]1C,23.7*,0.3,1.3,.,.
CO[C@H]1CN(C)C(=O)c2ccc(NC(=O)NC(C)C)cc2OC[C@H](C)NC[C@@H]1C,29.6*,0.3,0.8,0.6,.
C[C@H](CO)N1C[C@H](C)[C@@H](CN(C)Cc2ccc(C(F)(F)F)cc2)Oc2ccc(NC(=O)C3CCCCC3)cc2CC1=O,42.0*,0.6,-4.6,-6.6,.
CCOC(=O)C1(Cc2ccccc2C)CCCN(C(=O)CCn2nccc2C)C1 (stereo not drawn),7.3,0.0,0.4,1.4,-4.2
O=C(C1CCCC1)N1CC2(C1)[C@@H](c1ccccc1)[C@@H](CO)N2Cc1ccccc1F,-7.8,0.0,0.4,-2.3,.
C[C@H](CO)N1C[C@H](C)[C@@H](CN(C)Cc2ccccc2)Oc2ccc(NC(=O)C3CCCCC3)cc2CC1=O,37.7*,0.3,1.1,.,.
CCCCn1c(N)c(N(CC(C)C)C(=O)c2cc(-c3ccco3)nc3ccccc23)c(=O)[nH]c1=O,-10.5,0.0,39.3*,.,-6.4
CCc1ccc(N=C2NC(=O)/C(=C/c3cc(Br)c(OCC(=O)O)c(OC)c3)S2)cc1,6.8,0.0,63.8*,3.9,-19.4
COc1ccccc1-c1nnc(NC(=O)c2ccc(S(=O)(=O)N3CCCC3)cc2)o1,2.9,-0.1,1.6,-5.7,-5.1
